ChEMBL document CHEMBL1144466, “Mutant prevention concentrations of fluoroquinolones for Enterobacteriaceae expressing the plasmid-carried quinolone resistance determinant qnrA1” (2007)
Values after ≈ are worked out from the molar mass of the structure shown.

How the values were obtained:
Klebsiella pneumoniae [1] = experiment: Antimicrobial activity against qnrA1 expressing Klebsiella pneumoniae UAB1 expressing porins by microdilution method; type: functional; details: for MIC: Klebsiella pneumoniae, UAB1
Klebsiella pneumoniae [2] = experiment: Antimicrobial activity against qnrA1 expressing Klebsiella pneumoniae UAB1 GyrA/ParC mutant expressing porins by microdilution method; type: functional
Klebsiella pneumoniae [3] = experiment: Antimicrobial activity against qnrA1 expressing Klebsiella pneumoniae N5 expressing porins by microdilution method; type: functional; details: for MIC: Klebsiella pneumoniae, N5
In short: (§1)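 Microdilution MICs (μg/ml) of ciprofloxacin, levofloxacin or moxifloxacin against Enterobacteriaceae strains differing in qnrA1 carriage: qnrA1 cloned in pACYC184 in E. coli DH10B, natural qnrA1 plasmids transferred to E. coli J53, clinical K. pneumoniae, and qnrA1-negative isogenic controls.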

Klebsiella pneumoniae [4] = experiment: Antimicrobial activity against qnrA1 expressing Klebsiella pneumoniae N5 GyrA/ParC mutant expressing porins by microdilution method; type: functional
Klebsiella pneumoniae [5] = experiment: Antimicrobial activity against qnrA1 expressing Klebsiella pneumoniae1960 GyrA Ser83Phe mutant expressing porins by microdilution method; type: functional; details: for MIC: Klebsiella pneumoniae
Klebsiella pneumoniae [6] = experiment: Antimicrobial activity against qnrA1 expressing Klebsiella pneumoniae 1960 GyrA Ser83Phe/ParC mutant expressing porins by microdilution method; type: functional
In short: (§2)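 Mutants were selected on Mueller-Hinton agar containing ciprofloxacin or moxifloxacin, with colonies allowed to grow for up to 96 h. Colonies recovered one concentration step below the MPC were tested for ciprofloxacin MIC (μg/ml) by microdilution.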

Klebsiella pneumoniae [7] = experiment: Antimicrobial activity against qnrA1 expressing Klebsiella pneumoniae 1132 expressing porins by microdilution method; type: functional; details: for MIC: Klebsiella pneumoniae; in short: as §1
Klebsiella pneumoniae [8] = experiment: Antimicrobial activity against qnrA1 expressing Klebsiella pneumoniae 1132 GyrA/ParC mutant expressing porins by microdilution method; type: functional
Escherichia coli [9] = experiment: Antimicrobial activity against Escherichia coli DH10B expressing porins by microdilution method; type: functional; details: for MIC: Escherichia coli, DH10B; in short: as §1
Escherichia coli [10] = experiment: Antimicrobial activity against Escherichia coli DH10B/pACYC184 expressing porins by microdilution method; type: functional; details: for MIC: Escherichia coli, DH10B; in short: as §1
Escherichia coli [11] = experiment: Antimicrobial activity against qnrA1 expressing Escherichia coli DH10B expressing porins by microdilution method; type: functional; details: for MIC: Escherichia coli, DH10B; in short: as §1
Escherichia coli [12] = experiment: Antimicrobial activity against qnrA1 expressing Escherichia coli DH10B GyrA/ParC mutant expressing porins by microdilution method; type: functional
Escherichia coli [13] = experiment: Antimicrobial activity against Escherichia coli J53 expressing porins by microdilution method; type: functional; in short: as §1
Escherichia coli [14] = experiment: Antimicrobial activity against Escherichia coli J53 GyrA/ParC mutant expressing porins by microdilution method; type: functional
Escherichia coli [15] = experiment: Antimicrobial activity against qnrA1 expressing Escherichia coli J53/pMG252 expressing porins by microdilution method; type: functional; details: for MIC: Escherichia coli, J53; in short: as §1
Escherichia coli [16] = experiment: Antimicrobial activity against qnrA1 expressing Escherichia coli J53/pN5 expressing porins by microdilution method; type: functional; details: for MIC: Escherichia coli, J53; in short: as §1
Escherichia coli [17] = experiment: Antimicrobial activity against qnrA1 expressing Escherichia coli J53/p1960 expressing porins by microdilution method; type: functional; details: for MIC: Escherichia coli, J53; in short: as §1
Escherichia coli [18] = experiment: Antimicrobial activity against qnrA1 expressing Escherichia coli J53/p1960 GyrA/ParC mutant expressing porins by microdilution method; type: functional
Escherichia coli [19] = experiment: Antimicrobial activity against Escherichia coli J53/p1132 negative expressing porins by microdilution method; type: functional; in short: as §1
Escherichia coli [20] = experiment: Antimicrobial activity against Escherichia coli J53/p1132 negative GyrA/ParC mutant expressing porins by microdilution method; type: functional
Klebsiella pneumoniae [21] = experiment: Antimicrobial activity against Klebsiella pneumoniae C2 GyrA Ser83Phe/ParC mutant expressing porins by microdilution method; type: functional; in short: as §2
Klebsiella pneumoniae [22] = experiment: Antimicrobial activity against Klebsiella pneumoniae C2/pMG252 GyrA Ser83Phe mutant expressing porins by microdilution method; type: functional; details: for MIC: Klebsiella pneumoniae, C2
Klebsiella pneumoniae [23] = experiment: Antimicrobial activity against Klebsiella pneumoniae C2/pMG252 GyrA Ser83Phe/ParC mutant expressing porins by microdilution method; type: functional; in short: as §2
Klebsiella pneumoniae [24] = experiment: Antimicrobial activity against Klebsiella pneumoniae C2 GyrA Ser83Phe mutant lacking porins by microdilution method; details: for MIC: Klebsiella pneumoniae, C2
Escherichia coli [25] = experiment: Antimicrobial activity against qnrA1 expressing Escherichia coli J53/pMG252 GyrA/ParC mutant expressing porins by microdilution method; type: functional
Escherichia coli [26] = experiment: Antimicrobial activity against qnrA1 expressing Escherichia coli J53/pN5 GyrA/ParC mutant expressing porins by microdilution method; type: functional
In short: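 Broth microdilution MIC, in μg/ml, with ciprofloxacin, levofloxacin or moxifloxacin against the E. coli J53 transconjugant carrying qnrA1.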

| Structure (SMILES) | MPC (Klebsiella pneumoniae [1]) | MIC (Klebsiella pneumoniae [1]) | MIC (Klebsiella pneumoniae [2]) | MPC (Klebsiella pneumoniae [3]) | MIC (Klebsiella pneumoniae [4]) | MIC (Klebsiella pneumoniae [5]) | MIC (Klebsiella pneumoniae [6]) | MPC (Klebsiella pneumoniae [7]) | MIC (Klebsiella pneumoniae [7]) | MIC (Klebsiella pneumoniae [8]) | MPC (Escherichia coli [9]) | MPC (Escherichia coli [10]) | MPC (Escherichia coli [11]) | MPC (Escherichia coli [13]) | MPC (Escherichia coli [15]) | MPC (Escherichia coli [16]) | MPC (Escherichia coli [17]) | MPC (Escherichia coli [19]) | MIC (Klebsiella pneumoniae [21]) | MIC (Klebsiella pneumoniae [22]) | further results |
| --- | --- | --- | --- | --- | --- | --- | --- | --- | --- | --- | --- | --- | --- | --- | --- | --- | --- | --- | --- | --- | --- |
| COc1c(N2C[C@@H]3CCCN[C@@H]3C2)c(F)cc2c(=O)c(C(=O)O)cn(C3CC3)c12 [MOXIFLOXACIN] | 32 µg/mL | 4 µg/mL (≈ 9.96 µM) | 32 µg/mL (≈ 79.7 µM) | 16 µg/mL | 4 µg/mL (≈ 9.96 µM) | 2 µg/mL (≈ 4.98 µM) | 16 µg/mL (≈ 39.9 µM) | 32 µg/mL | 8 µg/mL (≈ 19.9 µM) | 16 µg/mL (≈ 39.9 µM) | 0.06 µg/mL | 0.06 µg/mL | 2 µg/mL | 0.125 µg/mL | 4 µg/mL | 4 µg/mL | 4 µg/mL | 0.25 µg/mL | 2 µg/mL (≈ 4.98 µM) | 1 µg/mL (≈ 2.49 µM) | MIC (Klebsiella pneumoniae [3]): 0.5 µg/mL (≈ 1.25 µM); MIC (Escherichia coli [9]): 0.002 µg/mL (≈ 0.00498 µM); MIC (Escherichia coli [10]): 0.002 µg/mL (≈ 0.00498 µM); MIC (Escherichia coli [11]): 0.125 µg/mL (≈ 0.311 µM); MIC (Escherichia coli [12]): 0.5 µg/mL (≈ 1.25 µM); MIC (Escherichia coli [13]; Escherichia coli, J53): 0.015 µg/mL (≈ 0.0374 µM); MIC (Escherichia coli [14]): 0.5 µg/mL (≈ 1.25 µM); MIC (Escherichia coli [15]): 0.5 µg/mL (≈ 1.25 µM); MIC (Escherichia coli [16]): 0.125 µg/mL (≈ 0.311 µM); MIC (Escherichia coli [17]): 0.125 µg/mL (≈ 0.311 µM); MIC (Escherichia coli [18]): 4 µg/mL (≈ 9.96 µM); MIC (Escherichia coli [19]; Escherichia coli, J53): 0.015 µg/mL (≈ 0.0374 µM); MIC (Escherichia coli [20]): 0.25 µg/mL (≈ 0.623 µM); MIC (Klebsiella pneumoniae [23]): 32 µg/mL (≈ 79.7 µM); MPC (Klebsiella pneumoniae [24]): 4 µg/mL; MIC (Klebsiella pneumoniae [24]): 0.125 µg/mL (≈ 0.311 µM) |
| C[C@H]1COc2c(N3CCN(C)CC3)c(F)cc3c(=O)c(C(=O)O)cn1c23.C[C@H]1COc2c(N3CCN(C)CC3)c(F)cc3c(=O)c(C(=O)O)cn1c23.O [LEVOFLOXACIN] | 16 µg/mL | 2 µg/mL | 16 µg/mL | 4 µg/mL | 8 µg/mL | 2 µg/mL | 64 µg/mL | 32 µg/mL | 4 µg/mL | 16 µg/mL | 0.015 µg/mL | 0.015 µg/mL | 2 µg/mL | 0.06 µg/mL | 4 µg/mL | 4 µg/mL | 4 µg/mL | 0.06 µg/mL | 8 µg/mL | 2 µg/mL | MPC (Klebsiella pneumoniae [5]): 64 µg/mL; MIC (Escherichia coli [9]): 0.004 µg/mL; MIC (Escherichia coli [10]): 0.004 µg/mL; MIC (Escherichia coli [11]): 0.125 µg/mL; MIC (Escherichia coli [15]): 0.25 µg/mL; MIC (Escherichia coli [25]): 2 µg/mL; MIC (Escherichia coli [16]): 0.125 µg/mL; MIC (Escherichia coli [26]): 4 µg/mL; MIC (Escherichia coli [17]): 0.125 µg/mL; MIC (Escherichia coli [18]): 2 µg/mL; MPC (Klebsiella pneumoniae [22]): 128 µg/mL; MIC (Klebsiella pneumoniae [23]): 64 µg/mL; MPC (Klebsiella pneumoniae [24]): 8 µg/mL; MIC (Klebsiella pneumoniae [24]): 0.25 µg/mL |
| O=C(O)c1cn(C2CC2)c2cc(N3CCNCC3)c(F)cc2c1=O [CIPROFLOXACIN] | 16 µg/mL | 2 µg/mL (≈ 6.04 µM) | 16 µg/mL (≈ 48.3 µM) | 4 µg/mL | 8 µg/mL (≈ 24.1 µM) | 1 µg/mL (≈ 3.02 µM) | 32 µg/mL (≈ 96.6 µM) | 32 µg/mL | 4 µg/mL (≈ 12.1 µM) | 16 µg/mL (≈ 48.3 µM) | 0.015 µg/mL | 0.015 µg/mL | 2 µg/mL | 0.06 µg/mL | 4 µg/mL | 4 µg/mL | 4 µg/mL | 0.06 µg/mL | 4 µg/mL (≈ 12.1 µM) | 2 µg/mL (≈ 6.04 µM) | MIC (Klebsiella pneumoniae [3]): 0.25 µg/mL (≈ 0.754 µM); MPC (Klebsiella pneumoniae [5]): 64 µg/mL; MPC (Klebsiella pneumoniae [22]): 128 µg/mL; MIC (Klebsiella pneumoniae [23]): 64 µg/mL (≈ 193 µM); MPC (Klebsiella pneumoniae [24]): 8 µg/mL; MIC (Klebsiella pneumoniae [24]): 0.25 µg/mL (≈ 0.754 µM) |
